Data on two molecules can be found in ChEMBL document CHEMBL4261489, “Quantitative measurement of intracellular HDAC1/2 drug occupancy using a trans-cyclooctene largazole thiol probe” (Medchemcomm, 2017).

The target of data set [1] is T1, Histone deacetylase 2 (Homo sapiens, UniProt Q92769). In words: Binding affinity to HDAC2 in human CD34positive cell-derived erythroid progenitor cells up to 3 uM by tetrazine-PEG4-biotin-based SDS-PAGE/immunoblot analysis.
Data set [2] deals with T2, Histone deacetylase 1 (Homo sapiens, UniProt Q13547). Briefly: Binding affinity to HDAC1 in human CD34positive cell-derived erythroid progenitor cells measured up to 120 mins by tetrazine-PEG4-biotin-based SDS-PAGE/immunoblot analysis.
T2 sequence (Q13547 whole entry): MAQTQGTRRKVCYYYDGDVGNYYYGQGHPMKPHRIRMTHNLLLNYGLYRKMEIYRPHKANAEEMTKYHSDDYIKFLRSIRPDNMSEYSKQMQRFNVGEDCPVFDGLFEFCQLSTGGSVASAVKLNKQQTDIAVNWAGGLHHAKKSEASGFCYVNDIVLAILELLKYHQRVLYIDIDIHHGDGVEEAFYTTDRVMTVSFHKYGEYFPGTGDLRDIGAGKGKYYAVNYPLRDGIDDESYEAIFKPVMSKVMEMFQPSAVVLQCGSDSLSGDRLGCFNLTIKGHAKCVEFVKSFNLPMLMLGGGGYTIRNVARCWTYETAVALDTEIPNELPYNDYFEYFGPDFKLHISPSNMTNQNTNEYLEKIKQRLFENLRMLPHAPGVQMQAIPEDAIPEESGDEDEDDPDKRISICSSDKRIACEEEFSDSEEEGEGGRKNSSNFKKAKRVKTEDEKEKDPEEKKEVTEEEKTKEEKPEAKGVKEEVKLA
Data set [3] is described as follows: Apparent permeability of the compound. Format: ADME. The note with it: not told.
In data set [4] the target is T2, Histone deacetylase 1. In words: Competitive binding affinity to HDAC1 in human CD34positive cell-derived erythroid progenitor cells in presence of largazole thiol by tetrazine-PEG4-biotin-based SDS-PAGE/immunoblot analysis. The method, boiled down: (§1)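 Mobilized peripheral blood CD34+ cells were expanded 7 days with CC100 cytokines, then 4 days in erythroid medium (SCF, IL-3, EPO, dexamethasone, β-estradiol). Cells got DMSO or 1–100 nM inhibitor (37 °C, 2 h or 24 h), then 3 μM TCO largazole thiol for 10 min. Lysates were clicked with 50 μM tetrazine-PEG4-biotin, pulled down on streptavidin and immunoblotted for HDAC1/2. Occupancy versus vehicle gave OC50 by sigmoidal fit.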

Data set [5] deals with T1, Histone deacetylase 2. In words: Competitive binding affinity to HDAC2 in human CD34positive cell-derived erythroid progenitor cells in presence of largazole thiol by tetrazine-PEG4-biotin-based SDS-PAGE/immunoblot analysis. The method, boiled down: as §1
Data set [6] deals with T1, Histone deacetylase 2. In words: Binding affinity to HDAC2 in human CD34positive cell-derived erythroid progenitor cells measured up to 120 mins by tetrazine-PEG4-biotin-based SDS-PAGE/immunoblot analysis.
Data set [7] deals with Histone deacetylase 3 (Homo sapiens) (UniProt O15379). Briefly: Binding affinity to HDAC3 in human CD34positive cell-derived erythroid progenitor cells by tetrazine-PEG4-biotin-based SDS-PAGE/immunoblot analysis.
Chain of Histone deacetylase 3 (Homo sapiens) (O15379 whole entry, the tested form may be a part): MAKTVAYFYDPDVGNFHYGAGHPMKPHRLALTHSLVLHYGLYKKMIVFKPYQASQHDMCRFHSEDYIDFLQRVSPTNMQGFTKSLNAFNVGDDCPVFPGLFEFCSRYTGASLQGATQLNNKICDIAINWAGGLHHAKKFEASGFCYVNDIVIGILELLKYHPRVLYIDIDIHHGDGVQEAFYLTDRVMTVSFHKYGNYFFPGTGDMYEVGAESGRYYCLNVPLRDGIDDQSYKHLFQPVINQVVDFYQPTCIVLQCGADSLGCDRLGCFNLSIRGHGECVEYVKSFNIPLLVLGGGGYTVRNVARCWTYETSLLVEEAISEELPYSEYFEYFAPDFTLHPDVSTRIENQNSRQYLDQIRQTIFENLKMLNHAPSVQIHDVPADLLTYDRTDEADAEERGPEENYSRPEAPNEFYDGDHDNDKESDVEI
The target in data set [8] is Histone deacetylase 3/Nuclear receptor corepressor 2 (HDAC3/NCoR2) (Homo sapiens, UniProt O15379). Briefly: Inhibition of C-terminal His-tagged full length recombinant human HDAC3/N-terminal GST-tagged NCOR2 (395 to 489 residues) expressed in baculovirus infected Sf9 insect cells using HDAC substrate 3 after 30 mins by fluorescence assay. Summed up:
(§2)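 Fluorogenic deacetylation was run at 37 °C for 30 min in HEPES pH 7.5 buffer with NaCl, KCl, Tween 20, TCEP and BSA. Enzyme and substrate were: HDAC1 10 ng, HDAC2 5 ng or HDAC3 2 ng with 10 µM substrate 3; HDAC8 10 ng with 2 µM class 2a substrate 1. Compound ran at 0.001–10000 nM. Developer was added for 20 min at RT and fluorescence read at Ex360/Em460.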

Data set [9] concerns the target T3, Histone deacetylase 8 (Homo sapiens, UniProt Q9BY41).
T3 sequence (Q9BY41 whole entry): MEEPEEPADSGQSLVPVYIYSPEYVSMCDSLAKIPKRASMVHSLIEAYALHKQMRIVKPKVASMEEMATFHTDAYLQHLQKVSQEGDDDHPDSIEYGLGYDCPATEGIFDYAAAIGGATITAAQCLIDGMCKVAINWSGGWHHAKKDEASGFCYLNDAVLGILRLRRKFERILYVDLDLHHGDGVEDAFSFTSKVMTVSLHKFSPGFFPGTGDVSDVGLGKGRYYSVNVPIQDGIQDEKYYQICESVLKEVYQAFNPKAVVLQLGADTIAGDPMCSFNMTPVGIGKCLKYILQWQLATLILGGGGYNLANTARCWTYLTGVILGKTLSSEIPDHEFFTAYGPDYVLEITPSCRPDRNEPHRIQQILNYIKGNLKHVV
Briefly: Inhibition of C-terminal His-tagged full length recombinant human HDAC8 expressed in baculovirus infected Sf9 insect cells using HDAC class 2a substrate 1 after 30 mins by fluorescence assay. Summed up: as §2

Data set [10] deals with T2, Histone deacetylase 1. In words: Inhibition of C-terminal FLAG/His-tagged full length recombinant human HDAC1 expressed in baculovirus infected Sf9 insect cells using HDAC substrate 3 after 30 mins by fluorescence assay. The method, boiled down:
as §2

For data set [11], the target named is T1, Histone deacetylase 2. In words: Inhibition of C-terminal FLAG or His-tagged full length recombinant human HDAC2 expressed in baculovirus infected Sf9 insect cells using HDAC substrate 3 after 30 mins by fluorescence assay. The method, boiled down:
as §2

The target in data set [12] is T2, Histone deacetylase 1. Briefly: Binding affinity to HDAC1 in human CD34positive cell-derived erythroid progenitor cells up to 3 uM by tetrazine-PEG4-biotin-based SDS-PAGE/immunoblot analysis.
The target of data set [13] is T1, Histone deacetylase 2.

Activity calls are given as the source filed them. The calls are words filed in the database; no cut-off is given here.

T1 sequence (Q92769 whole entry): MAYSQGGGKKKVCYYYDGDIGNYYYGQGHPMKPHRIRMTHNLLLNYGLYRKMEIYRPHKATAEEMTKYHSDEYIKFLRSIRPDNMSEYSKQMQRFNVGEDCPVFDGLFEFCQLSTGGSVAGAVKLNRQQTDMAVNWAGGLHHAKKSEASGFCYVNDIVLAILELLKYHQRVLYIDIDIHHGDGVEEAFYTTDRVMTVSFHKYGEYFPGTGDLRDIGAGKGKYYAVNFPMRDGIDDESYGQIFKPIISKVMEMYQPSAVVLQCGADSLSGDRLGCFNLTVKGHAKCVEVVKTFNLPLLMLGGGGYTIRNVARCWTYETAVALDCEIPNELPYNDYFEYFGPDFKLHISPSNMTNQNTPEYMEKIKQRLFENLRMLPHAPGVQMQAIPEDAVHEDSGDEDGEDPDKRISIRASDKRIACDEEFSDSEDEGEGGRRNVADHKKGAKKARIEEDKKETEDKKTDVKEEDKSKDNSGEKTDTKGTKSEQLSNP
Chain of Histone deacetylase 3/Nuclear receptor corepressor 2 (HDAC3/NCoR2) (O15379 whole entry, the tested form may be a part): as the sequence (O15379 whole entry, the tested form may be a part) above
Chain of Histone deacetylase 3/Nuclear receptor corepressor 2 (HDAC3/NCoR2) (Q9Y618 whole entry, further chain, the tested form may be a part): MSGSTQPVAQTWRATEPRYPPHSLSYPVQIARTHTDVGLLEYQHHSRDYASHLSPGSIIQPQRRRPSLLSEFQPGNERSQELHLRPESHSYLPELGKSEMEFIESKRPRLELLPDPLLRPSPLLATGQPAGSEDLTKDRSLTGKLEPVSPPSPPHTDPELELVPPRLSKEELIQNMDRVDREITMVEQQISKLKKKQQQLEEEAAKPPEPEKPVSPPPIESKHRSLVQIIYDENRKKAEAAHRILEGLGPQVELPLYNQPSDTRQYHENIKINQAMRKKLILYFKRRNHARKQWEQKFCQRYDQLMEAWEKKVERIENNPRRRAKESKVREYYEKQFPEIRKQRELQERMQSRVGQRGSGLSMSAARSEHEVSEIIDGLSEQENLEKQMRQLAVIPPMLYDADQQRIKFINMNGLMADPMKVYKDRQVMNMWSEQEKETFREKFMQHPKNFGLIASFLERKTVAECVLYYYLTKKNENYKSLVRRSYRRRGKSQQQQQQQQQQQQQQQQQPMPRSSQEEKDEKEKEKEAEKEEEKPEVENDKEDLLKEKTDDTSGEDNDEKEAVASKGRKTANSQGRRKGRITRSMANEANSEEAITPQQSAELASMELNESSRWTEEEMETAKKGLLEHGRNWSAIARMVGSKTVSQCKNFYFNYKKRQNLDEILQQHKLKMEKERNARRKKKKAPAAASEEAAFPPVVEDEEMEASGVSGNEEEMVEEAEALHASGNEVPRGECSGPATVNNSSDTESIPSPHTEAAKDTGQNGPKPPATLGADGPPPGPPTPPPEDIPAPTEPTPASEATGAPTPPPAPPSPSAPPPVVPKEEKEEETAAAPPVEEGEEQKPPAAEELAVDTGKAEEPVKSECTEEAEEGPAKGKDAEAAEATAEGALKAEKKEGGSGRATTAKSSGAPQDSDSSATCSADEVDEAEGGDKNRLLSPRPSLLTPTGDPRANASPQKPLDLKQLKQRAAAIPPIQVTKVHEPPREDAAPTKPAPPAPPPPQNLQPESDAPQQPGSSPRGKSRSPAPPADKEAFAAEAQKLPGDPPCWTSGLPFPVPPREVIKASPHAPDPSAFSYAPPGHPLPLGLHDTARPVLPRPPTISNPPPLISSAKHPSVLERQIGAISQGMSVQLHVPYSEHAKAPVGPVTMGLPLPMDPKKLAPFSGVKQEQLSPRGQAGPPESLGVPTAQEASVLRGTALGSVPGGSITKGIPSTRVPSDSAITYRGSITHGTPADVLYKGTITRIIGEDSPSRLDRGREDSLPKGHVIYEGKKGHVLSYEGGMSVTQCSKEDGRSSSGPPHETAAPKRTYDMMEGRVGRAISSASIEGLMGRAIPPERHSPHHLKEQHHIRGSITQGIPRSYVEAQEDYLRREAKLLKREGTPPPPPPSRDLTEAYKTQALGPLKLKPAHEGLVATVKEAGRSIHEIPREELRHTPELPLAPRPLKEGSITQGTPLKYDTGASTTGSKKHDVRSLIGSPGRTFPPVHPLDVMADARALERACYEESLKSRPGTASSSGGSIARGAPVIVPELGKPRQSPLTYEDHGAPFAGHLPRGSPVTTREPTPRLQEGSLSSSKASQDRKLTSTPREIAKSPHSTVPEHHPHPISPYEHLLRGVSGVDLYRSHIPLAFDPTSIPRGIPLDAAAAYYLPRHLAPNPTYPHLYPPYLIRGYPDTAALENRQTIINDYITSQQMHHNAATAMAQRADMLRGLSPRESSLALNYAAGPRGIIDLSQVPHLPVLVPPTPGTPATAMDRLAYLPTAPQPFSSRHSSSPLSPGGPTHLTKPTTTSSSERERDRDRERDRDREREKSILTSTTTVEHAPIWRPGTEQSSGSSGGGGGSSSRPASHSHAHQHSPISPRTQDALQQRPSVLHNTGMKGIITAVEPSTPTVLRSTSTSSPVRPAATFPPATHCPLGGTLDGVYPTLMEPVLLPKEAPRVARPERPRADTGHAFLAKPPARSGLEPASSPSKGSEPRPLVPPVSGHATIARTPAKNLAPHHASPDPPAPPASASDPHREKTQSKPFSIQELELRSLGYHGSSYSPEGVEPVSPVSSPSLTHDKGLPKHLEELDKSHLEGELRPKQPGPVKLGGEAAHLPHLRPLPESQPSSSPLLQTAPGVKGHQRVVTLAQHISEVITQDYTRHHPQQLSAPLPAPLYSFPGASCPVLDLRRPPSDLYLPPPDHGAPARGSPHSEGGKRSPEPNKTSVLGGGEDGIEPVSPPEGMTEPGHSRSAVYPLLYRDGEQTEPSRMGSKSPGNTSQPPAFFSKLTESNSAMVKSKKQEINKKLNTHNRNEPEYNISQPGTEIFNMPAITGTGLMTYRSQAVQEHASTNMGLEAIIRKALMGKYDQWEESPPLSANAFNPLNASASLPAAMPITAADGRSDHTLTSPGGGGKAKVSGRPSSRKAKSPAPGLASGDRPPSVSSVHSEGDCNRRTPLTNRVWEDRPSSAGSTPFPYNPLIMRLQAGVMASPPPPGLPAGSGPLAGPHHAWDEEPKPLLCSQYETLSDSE

As for `C[C@@]12CSC(=N1)c1csc(n1)CNC(=O)C[C@@H](/C=C/CCS)OC(=O)[C@H](CCCCNC(=O)O[C@@H]1CC/C=C/CCC1)NC2=O`, the result in data set [1], in [2], in data set [4], in data set [5], in data set [6] and in data set [12] was Active. The Papp in [3] was 3.23 ×10⁻⁶ cm/s. Also, the outcome in [7] was inactive. Besides, the IC50 in data set [8] was found to be 1.1 nM; in data set [9], 1110 nM; in [10], 1.9 nM; in data set [11] it was 6.6 nM.
`O=C(/C=C/c1ccc(CN(CCO)CCc2c[nH]c3ccccc23)cc1)NO` returned an Occ50 in data set [13] of 3 nM.
